The values that follow come from ChEMBL document CHEMBL1146513, “Discorhabdins I and L, cytotoxic alkaloids from the sponge Latrunculia brevis” (J Nat Prod, 2004).

One data set deals with DU-145. Briefly: Cytotoxicity against human DU145 cells by SRB assay. It is filed as functional, cell-based. In a few lines:
(§1)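 Sulforhodamine B colorimetric staining quantifies cell growth and viability. Compounds were run in vitro against a 14-line tumour panel covering prostate, ovary, breast, melanoma, endothelial, NSCLC, leukaemia, pancreas and colon lines, with values reported as GI50.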

Another data set has as its system SK-BR-3. The data set can be described thus: Cytotoxicity against human SKBR3 cells by SRB assay. It is filed as functional, cell-based. In short, it runs like this: as §1
The next data set relates to PANC-1. The data set can be described thus: Cytotoxicity against human PANC1 cells by SRB assay. It is filed as functional, cell-based. In short, it runs like this:
as §1
Background: The SRB assay estimates cell density from bound dye.

For a further data set, the system named is A549. Briefly: Cytotoxicity against human A549 cells by SRB assay. The data set is classed as functional, cell-based. In a few lines:
as §1

In another data set the test system is SK-MEL-28. Briefly: Cytotoxicity against human SK-MEL-28 cells by SRB assay. The data set is classed as functional, cell-based. In a few lines: as §1
The subject of a further data set is LNCaP. Briefly: Cytotoxicity against human LNCAP cells by SRB assay. It is filed as functional, cell-based. In a few lines:
as §1

A further data set has as its system HT-29. Briefly: Cytotoxicity against human HT-29 cells by SRB assay. It is filed as functional. In a few lines: as §1
Data set [1] relates to LoVo. The data set can be described thus: Cytotoxicity against human LoVo cells by SRB assay. It is filed as functional, cell-based. In short, it runs like this: as §1
In data set [2] the test system is LoVo. Briefly: Cytotoxicity against human doxorubicin-resistant LoVo cells by SRB assay. It is filed as functional, cell-based. In a few lines:
as §1

In a further data set the test system is K562. Briefly: Cytotoxicity against human K562 cells by SRB assay. It is filed as functional, cell-based. In short, it runs like this:
as §1

In a further data set the test system is IGROV-ET. Briefly: Cytotoxicity against human IGROV-ET cells by SRB assay. It is filed as functional, cell-based. In short, it runs like this: as §1
A further data set relates to IGROV. The data set can be described thus: Cytotoxicity against human IGROV cells by SRB assay. It is filed as functional, cell-based. In a few lines:
as §1

Data set [3] can be described thus: Cytotoxicity against human HMEC1 cells by SRB assay. It is filed as cell-based. To be noted: hmec-1. In short, it runs like this:
as §1

Another data set concerns SK-OV-3. Briefly: Cytotoxicity against human SKOV3 cells by SRB assay. It is filed as functional, cell-based. In a few lines: as §1

Active and inactive are the calls of the source. The rule behind the calls is not given here.

As usually defined, the GI50 is the concentration that inhibits growth by half. A low value points to greater sensitivity of the cells.

Consider `O=C1C=C[C@@]23C[C@@H](NC4=C2C2=NCCc5c[nH]c(c52)C4=O)SC3=C1` [1-DEBROMODISCORHABDIN B], for which the outcome with DU-145, in the data set on SK-BR-3, with PANC-1, in the data set on A549, in the data set on SK-MEL-28 and with LNCaP was Active. The outcome in the data set with LoVo [1], in the data set on LoVo [2], in the data set on K562, in the data set with IGROV-ET, with IGROV and in the data set on SK-OV-3 was Active. Also, in the data set on HT-29, the GI50 was 350 nM. The result in data set [3] was Active.
With `O=C([O-])C(F)(F)F.O=C1C2=C3C4=[N+](CCc5c[nH]c1c54)[C@@H]1C(=O)C=C4S[C@@H](C[C@@]43[C@H]1O)N2` [DISCORHABDIN L], the result with DU-145, with SK-BR-3, in the data set on PANC-1, with A549, in the data set with SK-MEL-28 and with LNCaP was Active. Further, the result in the data set with LoVo [1], in the data set with LoVo [2], in the data set on K562, in the data set with IGROV-ET, in the data set with IGROV and in the data set with SK-OV-3 was Active. For the same molecule, it took 120 nM to inhibit growth with HT-29 by half (GI50). In data set [3], the result was Active.
